HUVEC inhibit – inhibitors of human endothelial cell proliferation; 1.1% of 86,000 active; viability, % at 10 µM (by protocol); HUVEC proliferation, CellTiter-Glo luminescence, 72 h; active compounds read low; AID 648;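 active = viability at or below 30%; inactive = viability above 30%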;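 also: 100% = median luminescence of DMSO-only cell control wells on each plate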
Cav3 T inh – human Cav3.2 channel inhibition, primary screen. B-score at 10 µM. 4% of 100,000 active. Cav3.2-expressing cells, Fluo-4 calcium fluorescence FDSS; active compounds read low. O95180;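 active = single-dose well whose peak fluorescence ratio is a statistical outlier from its plate by either plate-standardised score or position-corrected B-score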
H69AR growth 86K – blocks growth of human H69AR lung tumor cells; viability, % at 10 µM; 6% of 85,000 active; H69AR lung tumor viability, ATP luminescence, 72 h; active compounds read low;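 active = viability at or below 40%; inactive = viability above 40%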;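 also: multidrug resistant small cell line overexpressing MRP-1 efflux transporter; 100% = mean luminescence of untreated control wells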
bCat KO growth – beta-catenin-lacking colon tumor cell growth suppression. HCT116 beta-catenin knockout viability, CellTiter-Glo, 60 h; active compounds read low. viability, % at 10 µM. 1.5% of 140,000 active;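 active = viability at or under a set limit, the compound median less 4 SD, cut at about 6% in these data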;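 also: 0% = Hyamine 1622 control at 20 µM and 100% = untreated cell control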
HCT116 PTEN-null – suppresses growth of cells with PTEN deletion; HCT116 PTEN-null viability, CellTiter-Glo, 60 h; active compounds read low; 1.2% of 140,000 active; AID 827; viability, % at 10 µM;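 active = viability at or below a set limit, 4 SD under the median of all tested compounds, cut at about 3.7% in these data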;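 also: PTEN knockout HCT116 line with beta catenin targeted HCT116 as companion control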
Fibroblast inh – blocks proliferation of human lung fibroblasts | AID 719 | LL 47 human lung fibroblast viability, ATP luminescence; active compounds read low | 1.1% of 85,000 active | viability, % at 10 µM;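 active = viability at or below 50% in the single dose screen; inactive = viability above 50%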;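 also: compound exposure lasted 72 h before the ATP readout; 100% = median luminescence of untreated cell-only wells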
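Test system: LL 47 human lung fibroblasts / Incubation: 72 h compound exposure at 37 °C after overnight plating / Technique: luminescent ATP detection, CellTiter-Glo / Compound dosing: 0.1% DMSO in all compound wells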
* = called active by the depositor; . = no result shown. Compounds with a hit are over-represented: about 7.1% of the library has one in this group of screens.

SMILES	HUVEC inhibit	Cav3 T inh	H69AR growth 86K	bCat KO growth	HCT116 PTEN-null	Fibroblast inh
O=C(NCc1cccs1)C1CCN(S(=O)(=O)c2cccc3nsnc23)CC1	90.9	0.567	93.1	110.1	91.2	98.5
CCOC(=O)c1sc(NC(=O)c2cccs2)cc1C	79.4	-0.0593	62.0	63.0	66.0	85.5
O=C(CCCC(=O)N(CC(=O)NC1CCCC1)Cc1ccc2c(c1)OCO2)Nc1ccccn1	107.4	1.08	99.7	94.0	107.6	98.3
NC(N)=N/N=C/c1ccc(OCc2ccccc2Cl)cc1	.	.	.	0.9*	0.9*	.
O=C(Nc1cccnc1)C(Cc1ccccc1)n1cccc1 (centres undefined)	94.6	0.263	91.7	90.4	80.9	100.1
CN(C)c1ccc(-c2nn3c(-c4ccc(Cl)cc4Cl)nnc3s2)cc1	45.5	.	13.9*	33.8	34.7	85.1
Cc1sc(NC(=O)c2cc(-c3ccccc3)nc3ccccc23)c(C(N)=O)c1C	.	.	.	63.3	53.9	.
O=C(COC(=O)C12CC3CC(CC(C3)C1)C2)Nc1ccccc1F	.	.	.	81.5	85.1	.
COc1ccc(S(=O)(=O)NCc2ccco2)c2ccccc12	84.5	-4.22*	79.5	94.1	88.9	89.4
CCOC(=O)c1[nH]c2ccccc2c1NC(=O)c1ccc(S(=O)(=O)N2CCCCC2)cc1	.	.	.	27.0	43.2	.
COc1cc(/C=C/C(=O)NNc2c(F)c(F)cc(F)c2F)ccc1OC(F)F	108.1	-4.34*	90.1	78.1	76.7	102.6
Cc1cc(O)c(C(C)C)cc1NC(=O)c1cccc(Cl)c1	.	-2.34	.	96.3	98.6	.
O=C(NNc1ccc(Cl)nn1)c1ccc(Cl)cc1	.	.	.	89.9	91.6	.
CNc1ccc(Br)cc(C(=O)/C=C/c2cc(OC)ccc2OC)c1=O	79.5	0.0443	0.6*	7.4	11.9	89.6
Cc1[nH]c2ccccc2c1NC(=O)CN1CCN(c2cccc(C(F)(F)F)c2)CC1	82.1	-8.17*	41.1	81.1	66.1	96.0
COC(=O)c1oc2ccc(Br)cc2c1NC(=O)CCN1CCOCC1	89.7	0.36	87.1	85.4	92.3	102.7
Cc1cccc(N(CC(=O)Nc2ccc(F)cc2)S(C)(=O)=O)c1	95.0	-0.162	88.7	103.3	96.5	93.5
CC(=O)n1c2ccccc2c2c1c1ccccc1n2C	78.0	0.0155	57.7	76.7	72.5	79.9
O=C1c2cccc3c(N4CCCCC4)ccc(c23)C(=O)N1c1ccccn1	.	-6.92*	.	65.8	66.4	.
Cc1cnnn1-c1ccc(C(=O)CCl)cc1	65.3	0.775	0.0*	78.2	89.5	53.7
Cn1c(CCN2CCN(c3ccc(F)cc3)CC2)nc2cc(NC(=O)c3ccco3)ccc21	96.3	0.894	43.9	94.1	89.1	95.1
O=C(c1cccc(F)c1)N1CCN(c2cccc(Cl)c2)CC1	65.0	-2.15	18.3*	22.9	24.5	71.8
Cc1nn(Cc2ccc(Cl)cc2)c(C)c1NC(=O)CSc1nc2c(c(C(F)(F)F)n1)CCc1ccccc1-2	.	-3.9*	.	14.9	3.5*	.
CN(C)C=Nc1c(Br)cc(Br)c2nonc12	112.3	-4.17*	106.4	93.5	94.3	105.7
Cn1c(=O)c2c(-c3ccccc3)n(N3CCOCC3)cc2n(C)c1=O	86.8	1.62	59.6	88.0	89.9	79.5
SMILES	HUVEC inhibit	Cav3 T inh	H69AR growth 86K	bCat KO growth	HCT116 PTEN-null	Fibroblast inh
CC1(C)Cc2c(C#N)c(SCCC#N)nc(N3CCOCC3)c2CS1	85.9	-3.88*	71.4	95.2	84.5	87.2
CCn1ncc(Br)c1C(=O)Nc1ccn(C23CC4CC(CC(C4)C2)C3)n1	.	.	.	79.8	76.4	.
Cc1ccc(-n2sc3ccccc3c2=O)cc1S(=O)(=O)N1CCCCC1	74.4	-1.14	1.5*	55.8	34.2	49.0*
COc1ccc(C(=O)Cn2c3ccccc3n3nc(CCC(=O)O)c(=O)nc23)cc1OC	95.8	0.275	89.2	90.8	103.8	100.8
COc1ccc(NC(=O)C2CCCN(c3c4c(nc5ncnn35)CCC4)C2)cc1OC (centres undefined)	94.9	3.32*	64.5	98.9	94.0	103.6
Cc1ccc(C2=CC(c3ccc(C)cc3)n3ncnc3N2)cc1 (centres undefined)	.	-0.615	.	.	.	.
CCOC(=O)n1c(=O)n(Cc2c(Cl)cccc2Cl)c2ccccc21	.	-2.44	.	69.5	66.7	.
CCOC(=O)C(C)(C)N(Cc1ccc(Cl)cc1)S(=O)(=O)c1ccc(Cl)c([N+](=O)[O-])c1	.	.	.	1.1*	1.6*	.
COc1ccc(NC(=O)CSc2nc(-c3ccc(C)cc3)cc(C(F)(F)F)c2C#N)cc1	.	-0.224	.	75.4	69.0	.
O=C(CN1CCCC1)Nc1ccc(-c2nc3cc(NC(=O)CN4CCCC4)ccc3o2)cc1	65.0	0.843	47.4	2.4*	3.7*	23.4*
CC(NC(=O)CCCCCN1C(=O)c2ccccc2C1=O)c1ccc2c(c1)CCCC2 (centres undefined)	.	-3.66*	.	63.1	71.5	.
Cc1nc2c(ccc3nc(NC(=O)c4ccc(S(=O)(=O)N(C)C)cc4)sc32)s1	46.7	0.778	35.2*	80.3	74.3	94.6
CCOC(=O)Cc1csc(NC(=O)NC2(C(F)(F)F)Oc3ccc(Cl)cc3O2)n1 (centres undefined)	.	0.615	.	81.8	75.5	.
CCOc1ccc(N(CC(=O)Nc2ccc(F)c(F)c2)S(=O)(=O)c2c(C)noc2C)cc1	81.6	0.0264	71.6	80.0	85.3	95.8
CC(=O)c1c(C)[nH]c(C(=O)OC(C)C(=O)Nc2cc(S(=O)(=O)N3CCCCC3)ccc2Cl)c1C (centres undefined)	.	.	.	19.2	14.8	.
OC1CCN(C(c2ccc3ncccc3c2)c2nnnn2C2CCCCC2)CC1 (centres undefined)	107.4	-0.962	88.5	95.8	107.3	96.7
Cc1onc(-c2ccccc2)c1C(=O)Nc1sc2c(c1C#N)CCC2	67.8	-1.9	16.1*	35.6	25.8	75.9
CN(NS(=O)(=O)c1ccccc1)c1nc2ccccc2nc1C(F)(F)F	90.5	-4.19*	64.7	95.2	103.2	92.8
CCOC(=O)N1CCN(c2c(NCc3cccs3)c(=O)c2=O)CC1	70.4	0.42	31.0*	42.6	38.4	85.2
CCCCS(=O)(=O)C1CCS(=O)(=O)C1 (centres undefined)	99.3	.	99.6	95.0	102.9	99.8
CCN(CC)S(=O)(=O)c1cccc(C(=O)Nc2cc(C)cc(C)c2)c1	81.8	-3.43*	32.0*	82.9	85.4	100.2
Cc1ccc(-n2nc(C)c3c(C)cc(=O)[nH]c32)cc1	84.5	-0.0827	92.4	95.4	84.5	99.5
Cc1ccc(S(=O)(=O)Nc2cc(C(=O)Nc3cc(C)cc(C)c3)ccc2Cl)cc1	.	-5.26*	.	97.4	86.0	.
Cc1ccnc(NS(=O)(=O)c2cnc(Cl)c(Br)c2)c1	.	.	.	94.0	87.2	.
CCN(CCCNC(=O)CC(C(=O)N1CCc2ccccc21)n1ccnc1)c1ccccc1 (centres undefined)	87.0	-4.62*	101.8	85.3	88.9	99.2
O=[N+]([O-])c1ccc(OC/C=C2\Oc3ccc([N+](=O)[O-])cc3C2N2CCOCC2)cc1 (centres undefined)	.	-2.15	.	63.2	68.8	.
CCCc1cc(O)c2c(C)cc(=O)oc2c1	77.8	-0.848	84.4	104.7	96.4	87.1
COc1ccc(-c2cc(-c3ccccc3)nc(SCC(=O)Nc3ncc(C)s3)c2C#N)cc1	.	.	.	74.8	73.2	.
